# Test results reported in ChEMBL document CHEMBL4041491, “Imidazo[1,2-a]pyrazin-8-amine core for the design of new adenosine receptor antagonists: Structural exploration to target the A3 and A2A subtypes” (Eur J Med Chem, 2017).
# The source made the active and inactive calls. No cut-off for these calls is given here.
# Key:
# [1] = molecular target: T1, Adenosine receptor A2b (Homo sapiens) (UniProt P29275); assay: Antagonist activity at human A2B receptor expressed in CHO cells assessed as inhibition of NECA-stimulated cAMP production at 1 uM by [3H]cAMP competition binding based scintillation counting method relative to control; assay type: functional, cell-based
# T1 sequence (whole entry): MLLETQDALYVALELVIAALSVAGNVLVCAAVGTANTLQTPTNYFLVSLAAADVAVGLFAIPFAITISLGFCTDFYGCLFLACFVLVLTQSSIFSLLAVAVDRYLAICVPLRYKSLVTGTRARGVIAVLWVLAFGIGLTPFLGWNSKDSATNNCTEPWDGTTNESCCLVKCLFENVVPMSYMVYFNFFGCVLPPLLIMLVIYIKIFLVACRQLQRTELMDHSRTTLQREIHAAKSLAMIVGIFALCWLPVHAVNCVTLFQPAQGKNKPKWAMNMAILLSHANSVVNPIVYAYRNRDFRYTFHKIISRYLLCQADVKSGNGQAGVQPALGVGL
# Outline: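 Transfected CHO cells (1 × 10^6/assay) in buffered saline pH 7.4 with adenosine deaminase 2 IU/ml and Ro 20-1724, preincubated 10 min at 37 °C. Test compound at 1 μM against 200 nM NECA-stimulated cAMP. TCA stop, ether extraction, cAMP measured by [3H]cAMP competition binding to bovine adrenal binding protein. Result given as percent inhibition.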
# Hippocampus [2] = assay: Anti-ischemic activity in Wistar rat hippocampal slices assessed as latency time for 30 mins oxygen-glucose deprivation-induced occurrence of anoxic depolarization at 200 nM by electrophysiology method (reference value: 6.3 +/- 0.3 min)
# Hippocampus [3] = assay: Anti-ischemic activity in Wistar rat hippocampal slices assessed as peak amplitude of 30 mins oxygen-glucose deprivation-induced anoxic depolarization at 200 nM by electrophysiology method (reference value: -7.5 +/- 1.2 mV); assay type: functional
# Outline: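 Rat hippocampal slices, extracellular d.c. recording in CA1 stratum radiatum. 30-min OGD, then reperfusion with oxygenated glucose aCSF. Compound at 200 nM, diluted from DMSO stock into aCSF, applied 15 min before, during and 5 min after OGD. AD latency in min from OGD onset; amplitude in mV at peak negativity. Mean ± SEM, n slices.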
# [4] = molecular target: T2, Adenosine receptor A3 (Rattus norvegicus) (UniProt P28647); assay: Displacement of [125I]AB-MECA from rat adenosine A3 receptor expressed in HEK293 cell membranes at 1 uM after 120 mins by scintillation counting method relative to control
# T2 sequence (whole entry): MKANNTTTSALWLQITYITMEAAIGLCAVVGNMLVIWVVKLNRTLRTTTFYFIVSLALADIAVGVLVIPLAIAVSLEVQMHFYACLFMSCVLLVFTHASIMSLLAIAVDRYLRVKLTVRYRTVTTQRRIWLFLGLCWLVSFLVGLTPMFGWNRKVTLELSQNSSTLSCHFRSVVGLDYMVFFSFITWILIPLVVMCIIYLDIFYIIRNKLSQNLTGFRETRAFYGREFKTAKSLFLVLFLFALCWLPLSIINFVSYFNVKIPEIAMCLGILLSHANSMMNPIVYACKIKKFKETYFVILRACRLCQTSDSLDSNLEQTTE
# Outline: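 rA3 receptor in HEK293 membranes (10 μg protein), 0.5 nM [125I]AB-MECA, 50 mM Tris–HCl, 10 mM MgCl2, 1 mM EDTA, pH 7.4, 120 min at 25 °C. Nonspecific binding with 1 μM AB-MECA; filtration and scintillation counting. Percent inhibition of specific binding at 1 µM.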
# Hippocampus [5] = assay: Anti-ischemic activity in Wistar rat model of 7 mins oxygen-glucose deprivation-induced cerebral ischemia assessed as recovery of fEPSP amplitude in CA1 region of hippocampal slices at 200 nM incubated for 15 mins prior to induction of oxygen-glucose deprivation and maintained during entire period of oxygen-glucose deprivation/reoxygenation subsequent incubation for 5 mins after OGD insult measured up to 15 mins by electrophysiology method; assay type: functional, tissue-based
# Outline: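 Rat hippocampal slices, CA1 stratum radiatum stimulated (80 μs, 0.066 Hz) at 40–50% of maximal fEPSP. Compound at 200 nM in aCSF, DMSO ≤0.05%, applied 15 min before, during and 5 min after 7-min OGD, then reperfusion in oxygenated aCSF. fEPSP amplitude expressed as % of mean over the 5 min before OGD.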
# Adenosine receptor A2a [6] = molecular target: T3, Adenosine receptor A2a (Homo sapiens, UniProt P29274); assay: Displacement of [3H]ZM241385 from human adenosine A2A receptor expressed in CHO cell membranes at 1 uM after 60 mins by scintillation counting method relative to control
# T3 sequence (P29274 whole entry): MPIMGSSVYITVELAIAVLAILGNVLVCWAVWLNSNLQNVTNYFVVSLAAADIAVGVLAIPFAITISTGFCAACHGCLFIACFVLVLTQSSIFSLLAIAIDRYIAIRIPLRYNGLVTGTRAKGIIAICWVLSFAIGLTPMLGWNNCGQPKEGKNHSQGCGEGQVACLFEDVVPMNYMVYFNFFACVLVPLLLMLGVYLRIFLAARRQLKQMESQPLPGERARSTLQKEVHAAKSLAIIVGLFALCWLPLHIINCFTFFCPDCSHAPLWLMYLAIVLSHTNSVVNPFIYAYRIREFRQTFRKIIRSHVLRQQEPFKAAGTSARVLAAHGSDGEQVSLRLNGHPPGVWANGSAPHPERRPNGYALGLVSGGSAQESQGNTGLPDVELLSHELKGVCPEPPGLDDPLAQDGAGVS
# Outline: (§1)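 hA2A CHO membranes (50 µg protein) with 1 nM [3H]ZM241385 in 50 mM Tris HCl, 10 mM MgCl2, pH 7.4, 60 min at 4 °C. Six to eight antagonist concentrations, or 1 µM for percent inhibition. Nonspecific binding with 1 µM ZM241385. Ki via Cheng–Prusoff, four assays in duplicate, means ± SEM.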
# [7] = molecular target: T4, Adenosine receptor A1 (Homo sapiens) (UniProt P30542); assay: Displacement of [3H]DPCPX from human adenosine A1 receptor expressed in CHO cell membranes at 1 uM after 120 mins by scintillation counting method relative to control
# T4 sequence (whole entry): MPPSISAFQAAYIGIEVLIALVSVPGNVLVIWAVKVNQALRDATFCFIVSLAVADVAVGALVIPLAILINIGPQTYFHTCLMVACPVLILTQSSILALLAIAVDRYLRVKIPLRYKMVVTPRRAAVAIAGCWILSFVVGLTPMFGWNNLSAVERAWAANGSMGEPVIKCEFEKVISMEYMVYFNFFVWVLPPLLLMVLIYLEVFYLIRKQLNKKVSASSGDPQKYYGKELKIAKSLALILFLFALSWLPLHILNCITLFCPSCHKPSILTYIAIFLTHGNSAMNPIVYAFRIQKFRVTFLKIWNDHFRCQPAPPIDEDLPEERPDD
# Outline: (§2)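 hA1 CHO membranes (50 µg protein) with 1 nM [3H]DPCPX in 50 mM Tris HCl pH 7.4, 120 min at 25 °C. Six to eight antagonist concentrations, or 1 µM for percent inhibition. Nonspecific binding with 1 µM DPCPX. Ki via Cheng–Prusoff, four assays in duplicate, means ± SEM.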
# Adenosine receptor A3 [8] = molecular target: T5, Adenosine receptor A3 (Homo sapiens, UniProt P0DMS8); assay: Displacement of [125I]AB-MECA from human adenosine A3 receptor expressed in CHO cell membranes after 120 mins by scintillation counting method
# T5 sequence (P0DMS8 whole entry, looked up): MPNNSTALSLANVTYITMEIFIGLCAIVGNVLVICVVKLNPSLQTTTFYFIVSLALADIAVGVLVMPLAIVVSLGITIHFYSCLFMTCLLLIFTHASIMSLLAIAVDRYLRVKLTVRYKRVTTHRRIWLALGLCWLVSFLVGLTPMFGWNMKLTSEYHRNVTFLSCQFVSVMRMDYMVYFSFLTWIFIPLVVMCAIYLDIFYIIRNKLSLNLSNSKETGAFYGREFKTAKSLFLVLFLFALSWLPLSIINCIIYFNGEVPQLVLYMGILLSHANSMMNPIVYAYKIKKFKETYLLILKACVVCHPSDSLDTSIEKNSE
# Outline: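 hA3 CHO membranes (50 µg protein) with 0.5 nM [125I]AB-MECA in 50 mM Tris HCl, 10 mM MgCl2, 1 mM EDTA, pH 7.4, 120 min at 4 °C. Six to eight ligand concentrations, or 1 µM for percent inhibition. Nonspecific binding with 1 µM AB-MECA; GF/B filtration. Ki by Cheng–Prusoff, four assays in duplicate, means ± SEM.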
# Adenosine receptor A3 [9] = molecular target: T5, Adenosine receptor A3; assay: Antagonist activity at human A3 receptor expressed in CHO cells assessed as inhibition of CI-IB-MECA-mediated inhibition of cAMP production by [3H]cAMP competition binding based scintillation counting method; assay type: cell-based
# Outline: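 hA3-transfected CHO cells (1 × 10^6/assay) in buffered saline pH 7.4 with adenosine deaminase and Ro 20-1724, preincubated 10 min at 37 °C. Antagonism of 100 nM Cl-IB-MECA inhibition of 1 µM forskolin-stimulated cAMP. cAMP measured by [3H]cAMP protein-binding assay. IC50 by sigmoid nonlinear regression, four independent experiments in triplicate, means ± SEM.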
# Adenosine receptor A1 = molecular target: T6, Adenosine receptor A1 (Homo sapiens, UniProt P30542); assay: Displacement of [3H]DPCPX from human adenosine A1 receptor expressed in CHO cell membranes after 120 mins by scintillation counting method; outline: as §2
# T6 sequence (P30542 whole entry): T4 sequence (whole entry)
# Adenosine receptor A3 [10] = molecular target: T5, Adenosine receptor A3; assay: Displacement of [125I]AB-MECA from human adenosine A3 receptor expressed in CHO cell membranes at 1 uM after 120 mins by scintillation counting method relative to control
# Adenosine receptor A2a [11] = molecular target: T3, Adenosine receptor A2a; assay: Displacement of [3H]ZM241385 from human adenosine A2A receptor expressed in CHO cell membranes after 60 mins by scintillation counting method; outline: as §1
SMILES,inhibition [1] [%],Time (Hippocampus [2]) [min],Activity (Hippocampus [3]) [mV],inhibition [4] [%],Activity (Hippocampus [5]),inhibition (Adenosine receptor A2a [6]) [%],inhibition [7] [%],Ki (Adenosine receptor A3 [8]) [nM],IC50 (Adenosine receptor A3 [9]) [nM],Ki (Adenosine receptor A1) [nM],inhibition (Adenosine receptor A3 [10]) [%],Ki (Adenosine receptor A2a [11]) [nM]
O=C(Nc1nc(-c2ccccc2)cn2cc(-c3ccccc3)nc12)c1cccnc1,3,8.2,-7.1,2,Active,1,11,54,172,–,–,–
Nc1nc(-c2ccccc2)cn2cc(-c3ccccc3)nc12,36,–,–,–,–,–,–,–,–,180,23,310
Nc1nc(Br)cn2cc(-c3ccco3)nc12,29,–,–,–,–,–,–,–,–,210,28,265
Nc1nc(-c2ccccc2)cn2cc(-c3ccco3)nc12,10,–,–,–,–,–,–,–,–,143,21,520
